Experimental data published in the EternaBench riboswitch data.

Test system: MS2 coat protein
Assay: apparent Kd, MS2 coat protein; higher = weaker binding; RNA-MaP array; FMN 200 µM where present
Procedure, shortened: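 Stalled E. coli RNA polymerase transcribed the designs on Illumina sequencing-chip clusters. SNAP-549-labelled MS2 coat protein was titrated from 0.7 or 1.5 nM, doubling to 3 µM, without and then with constant ligand, in 100 mM Tris-HCl pH 7.5, 80 mM KCl, 4 mM MgCl2, BSA, DTT, yeast tRNA and Tween-20. Per-cluster binding curves were fitted to green signal normalised to red-channel RNA signal and control-cluster median Fmax. The apparent Kd is the median of the filtered fits.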

[1] = designed as: OFF switch for flavin mononucleotide, no ligand
[2] = ligand present: flavin mononucleotide, designed as: OFF switch for flavin mononucleotide
[3] = designed as: ON switch for flavin mononucleotide, no ligand
[4] = ligand present: flavin mononucleotide, designed as: ON switch for flavin mononucleotide

Row | Sequence | apparent Kd [1] [µM] | apparent Kd [2] [µM] | apparent Kd [3] [µM] | apparent Kd [4] [µM]
1 | UGUAUGGACAGAGGAUAUACCGAUAGGAUCUACUAUCGAAUAAUCCUCACAUGAGGAUCACCCAUGUAGAAGGCUGUCCAUACU | 0.0212 | 0.142 | – | –
2 | UGGUACUAGGGAGGAUAUGGGAAUAUACAUGAGGAUCACCCAUGUUUAAGAAUGCCGAGAGGCAACUAGAAGGCCCUAGUACCU | – | – | 0.0111 | 0.00485
3 | UCCUCACAUGAGGAUCACCCAUGUGAGGAUAUGGGCCCGGGCCCGUUCGGGCCCGGGCCCAGAAGGCACUGGGU | 0.0421 | 0.019 | – | –
4 | GUGCGAGCCACAGGAUAUCUACAAAUUUACUGUAGAGAAGGGUGACCUCGUGCACCACAUGAGGAUCACCCAUGUAACUAGGCG | – | – | 0.0263 | 0.053
5 | UCAUGUUUAGAGGAUAUGAUUACUUUUGAGUAAUCAGAAGGCUAGACAUGAGGAUCACCCAUGUCAUAACAUGA | 0.09 | 0.112 | – | –
6 | GGUCCAUCAUGAGGAUAUGGCACCUUAUUUGUGCCAGAAGGCAUGUCGAUAGACAUGAGGAUCACCCAUGUAAUAAAUUGGACC | – | – | 1.43 | 0.104
7 | UUUUUCUCAGGAUAUACAUGAGGAUCACCCAUGUAUAUUGAAGAUAAUACAUGGGAAUGUAGAAGGGAGCUCAU | 0.109 | 0.115 | – | –
8 | UUUAUAUUCAGAGGAUAUUAAUGUAGUAUAAUAUAAGAAGGCUGUUUGUUUUGUAAAGUUAUUAUACAUGAGGAUCACCCAUGU | – | – | 0.0184 | 0.0155
9 | CGGUAAACCACAGGAUAUGGCUAGUAUAACUAGCCAGAAGGGUGGUCGAAACCAUGUAAAUACAUGAGGAUCACCCAUGUAUCC | – | – | 0.496 | 0.0476
10 | CAAAACAUCUCCGUGUUUGUCGAACAUGAGGAUCACCCAUGUAGAAGGCAUCGCGCGACGCAGGAUGAGGAUAUACGCUGGAUG | 0.00643 | 0.011 | – | –
11 | AAAAAACAUGAGGAUCACCCAUGUGAGGAUAUCAGUAUUCAGUCCUCGGAUUGAGUACUGAGAAGGCACAUAAA | 0.0515 | 0.0942 | – | –
12 | CGCAACUCAGAUCUGUUAAACAUGAGGAUCACCCAUGUAUUGAGAAGGAGGAAGAAGAGAGAUUCCUAGGAUAUCAGAGUUGCG | 0.00662 | 0.00698 | – | –
13 | AUAAUUUUAUUUUUCCCAAGAAUCAGAAGGCGUUACAUGAGGAUCACCCAUGUUUUGUAUAGUAACGAGGAUAUGAUAUGGUUA | 0.0152 | 0.0147 | – | –
14 | UGGUACUAGGGAGGAUAUGGGAAGAUACAUGAGGAUCACCCAUGUUUAAGAAUGCCGAGAGGGAACUAGAAGGCCCUAGUACCU | – | – | – | 0.0145
15 | GUUAUUGACAAGAAGGCAUACAUGAGGAUCACCCAUGUUCUACAUGGAUAAUGAGGAUAUUGCCAAUACAUGAGGAUCACCCAG | 0.0683 | 0.0775 | – | –
16 | UUAUCUCAUGAGAAGGACAUGAGGAUCACCCAUGUAGGAUAUCAUGGGUCAGUGGAAUUGAAUCUUCGGAUUCAAUUACUCUAC | – | – | 0.0606 | 0.0115
17 | UACAUGUGAGGAUAUUAGAUCGCUAACUGGCGGGAGCGAUCUGAGAAGGCACAUGAGGAUCACCCAUGUGUCGU | 0.0169 | 0.0402 | – | –
18 | ACGCUCAGAGGAUAUACAUGAGGAUCACCCAUGUGUUACCGAGGAGUACGGUCGUCACGUAGAAGGCUGGGUAA | 0.0179 | 0.0632 | – | –
19 | CGCCUGGGAGGAUAUCCAAUAUAUGACAUGAGGAUCACCCAUGUUUCCACUCGUACCUCCGGAGAAGGCCCUGCGU | 0.0222 | 0.0235 | – | –

Row | Sequence | apparent Kd [1] [µM] | apparent Kd [2] [µM] | apparent Kd [3] [µM] | apparent Kd [4] [µM]
20 | CGUGCUAUGUAGAAGGCAGAUCUGAUUCAGAUCUGAGGAUAUACAUGAGGAUCACCCAUGUUAUGCACCAGCACGAGAGUGCAA | 0.00631 | 0.0105 | – | –
21 | GGUGCGUUUGUGAGGAUAUGCUGGUCCUUGGCUCAGCAGAAGGCACAUGAGGAUCACCCAUGUGGUGUCGUACC | 0.294 | 0.0418 | – | –
22 | UGUUGUAUUACAGGAUAUCUAUGGUUUUUAUUUAGAGAAGGGUAUUCACAUGAGGAUCACCCAUGUAUAUACGAGGAAGUUGUG | – | – | 0.0575 | 0.0637
23 | GUUUCACAUGAGGAUCACCCAUGUGAGGAUAUGGUUUCGCUGGCCGUAGCCAGUGGAACCAGAAGGCGCGUGAU | 0.0607 | 0.0711 | – | –
24 | CUGUAUCGGUCAGGAUAUGUGCGUAAACUGUGAACAGAAGGGACCGUACAUGAGGAUCACCCAUGUCCGGGACUCCUUAUGCCU | 0.0181 | 0.0222 | – | –
25 | CAGGUAGACUGAGGAUAUACAGACCUAGUCUAUCUAGGUCAAGUCCUUACAUGAGGAUCACCCAUGUAGAAGGCAGUCUGCCUG | 0.0195 | 0.0527 | – | –
26 | AUUGAUGUUGAGGAUAUGCUUUUAUUUGUUCUUGCAGAAGGCGAUACAUGAGGAUCACCCAUGUUCAUGGAAGU | 0.0516 | 0.0466 | – | –
27 | AAAGGACAUGAGGAUCACCCAUGUCAGGAUAUCGCUUUAGGACAUACCCAUUAACCUGCGAGAAGGGACGGUGA | 0.0328 | 0.0447 | – | –
28 | GCUGCAUAGGCAGGAUAUGCAACAAUUCGAAUAAAAUAUAACGAAUUGACAUGAGGAUCACCCAUGUAGAAGGGCCUGUGCAGU | 0.0186 | 0.02 | – | –
29 | GGAUCUUGGGUCAGGAUAUGCUGAUAUUUUUGUCAGCAGAAGGGACAUGAGGAUCACCCAUGUGCUUGGUUUUG | 0.0112 | 0.0218 | – | –
30 | GUUAAGAACUAAGGAUAUUGAAUACAUAUGUUUAACAUGAGGAUCACCCAUGUGGGUUGCGGUGUCGAGAAGGUAGAAUAAUAG | – | – | 0.201 | 0.195
31 | GUCCUACAUGAGGAUCACCCAUGUCAGGAUAUGUAGCGUCCGGGCGAUAAGGCUCGGAGCAGAAGGGACAGGUG | 0.0142 | 0.0162 | – | –
32 | UAGAAGUCAGGAUAUCCUGCUCGUCACUUGCGUGAUGAGUAGGAGAAGGGACAUGAGGAUCACCCAUGUAAAGU | 0.0565 | 0.0639 | – | –
33 | GAGCGAAAGCUCAAUGUCGAUAGCAGAAGGACAUGAAAACAUGAAAACACAUGAGGAUCACCCAUGUAGGAUAUGCUAUCGACU | 0.00943 | 0.0848 | – | –
34 | GGACGUCACAUUUACAUGAGGAUCACCCAUGUCGAAAGACAUGAGGAUAUGCAUCCUAAUUGGAUGCAGAAGGCAUGGACGUCC | – | – | 0.335 | 0.245
35 | GGGAGACAUGAGGAUCACCCAUGUGAAAACGUGUGAGGAUAUGUAUGGAAACCAUACUGUACAGAAGGCACUUGUC | – | – | 0.0538 | 0.041
36 | AAAAGGCAAGGAUAUACAUGAGGAUCACCCAUGUAAUUCCCGUCGGGAUGACCGAUAUGUAGAAGGUGCAUUAA | 0.0201 | 0.0433 | – | –
37 | AAGAUCCCUGUUAGGAUAUAGAGAUCGCCUGGGUCCUAGAAGGAACAUGAGGAUCACCCAUGUGACGUAUAUGU | 0.1 | 0.228 | – | –
38 | UGUAUGGACAGAGGAUAUGCCGAUAGGCUCUACUAUCGAAGAAUCCUCACAUGAGGAUCACCCAUGUAGAAGGCUGUCCAUACU | 0.0181 | 0.0413 | – | –

Row | Sequence | apparent Kd [1] [µM] | apparent Kd [2] [µM] | apparent Kd [3] [µM] | apparent Kd [4] [µM]
39 | UGAAGUGGCGACAUGAGGAUCACCCAUGUAUGGUAUUCAACCAGAAGGCAUGUUGAGGAAUUACAUGAGGAUAUGGGAGAUCUA | – | – | 0.314 | 0.121
40 | GUUACAUGAGGAUCACCCAUGUAUGUGUGGGAGUAAGUGUCUUAGGAUAUCUAUCAUUUAAUAUAAGAGAAGGAAGAUUGUUGU | – | – | 0.109 | 0.14
41 | AUACAACAUGAGGAUCACCCAUGUGAGGAUAUGCGAUACAUCAUCAUCAUCAUCAAUCGCAGAAGGCACAACAU | 0.0502 | 0.055 | – | –
42 | UCGGCGCGAGGAUAUACGUUUGCGCGUUUUCGUUUUCGCGUACAUGAGGAUCACCCAUGUAGAAGGCGCGCCGC | 0.0166 | 0.0321 | – | –
43 | CCACGUCACAUGAACAUGAGGAUCACCCAUGUAACUAGACAUGAGGAUAUGGAUCCUAAUUGGAUCCAGAAGGCAUGGACGUGG | – | – | 0.168 | 0.0292
44 | GGGUACAUCGGAGGAUAUCAUGUAAAUACAUGAGGAUCACCCAUGUCGAUGGAGACAUCGGAGAUUGAGAAGGUCGAUGUACCG | – | – | 0.197 | 0.00952
45 | ACAUCGUGAGACAUGAGGAUCACCCAUGUGUGAUAGUGGGCACAGGAUAUCCAGAUCUGGAAUCUGGAGAAGGGUGAUCGUUAA | – | – | 0.047 | 0.149
46 | UUUUUUUUAGUAAGGAUAUGAUGCAGGAAACUGCGUCAGAAGGUACAUGAGGAUCACCCAUGUUAAUUUUGUUU | 0.0188 | 0.0204 | – | –
47 | UGUAAAUUAUUAAGUAAUUAGGCGAAGGAUAUAUAACAUGAGGAUCACCCAUGUACUAAAUUGAAGUAGAAGGUUGAACAUUUC | – | – | 0.0145 | 0.0129
48 | AGCCAACAUGAGGAUCACCCAUGUCUACAGGAUUAAGGAUAUGGGCAGGGCUUCCCUGCACUAGAAGGUGAUCGAA | – | – | 0.153 | 0.214
49 | CAUAUGGUAACAGGAUAUAUGAGUCCUACAUGAGGAUCACCCAUGUAGGUGAUCUAACGAGAUUAGUAGAAGGGUUACCAUAUG | – | – | 0.0182 | 0.00898
50 | GACUCGUAAGUGAGGAUAUGGCUGUGCAGCUACAGCCAGAAGGCACAUGAGGAUCACCCAUGUGAUGGAAUUUU | 0.0159 | 0.0306 | – | –
51 | UAAAUCGGAGGAUAUACAUGAGGAUCACCCAUGUAAUCGCGUUGGCAUCGGUGGGUUAGUAGAAGGCUGUAAAU | 0.0305 | 0.0453 | – | –
52 | GUAGUCAGUAAUGAAAGCCCGGGCGCAGAAGGCCAGACACAUGAGGAUCACCCAUGUAUCCCUAUGGAGGAUAUGUGUCACGUG | – | – | 0.113 | 0.0305
53 | AAAUGAUGUCAGGAUAUUGACGUUAAAAGAACGCAAGAAGGGACAACAUGAGGAUCACCCAUGUGGUCCUAUAA | 0.0149 | 0.034 | – | –
54 | AGAUCAGUCUGAGUGCCUCGCGCGAGAAGGUACAGUGUUGUCCUGUUACAUGAGGAUCACCCAUGUAAGGAUAUCGCCGAGGAG | 0.00786 | 0.0284 | – | –
55 | UCAUAUAAACAAGGAUAUCAAUUAUUUACACAUCCUACAUGAGGAUCACCCAUGUUUUAAUAUUUUGAGAAGGUGUAAUGUCGG | – | – | 0.024 | 0.0299
56 | UGGCACCGAGGAUAUACAUGAGGAUCACCCAUGUUCGGAAAGCAUACGGUGGCUUGCUGUAGAAGGCGGGCCAC | 0.0162 | 0.013 | – | –
